This is an account of results in ChEMBL document CHEMBL3227998, “Synthesis and pharmacological activity of 2,3,4,5,-tetrahydro-1,5-methano-1H-3-benzazepines” (J Med Chem, 1979).

Data set [1] relates to Mus musculus. Nature of the data set: Analgesic activity in sc dosed mouse by eddy's hot-plate method. In kind it is functional. The method, boiled down: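 Mice were given aqueous solutions of the oxalate salts subcutaneously. Antinociception was read by the Eddy hot-plate method, and analgesic potency was expressed as ED50 in mg/kg.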
The test system of data set [2] is Mus musculus. Nature of the data set: (§1) Toxicity in sc dosed mouse. As to conditions: in vivo. In kind it is organism-based.
For data set [3], the system named is Mus musculus. Nature of the data set: Inhibition of morphine-induced response in mouse at 0.3 mg/kg, sc by tail-flick antagonist assay. It counts as functional. The following applies: route subcutaneous. Set-up: scale not given: the % may be the effect or the level left.
Data set [4] can be described thus: as §1. In kind it is organism-based. As to conditions: in vivo.
Data set [5] deals with Mus musculus. Nature of the data set: Inhibition of morphine-induced response in mouse at 3 mg/kg, sc by tail-flick antagonist assay. In kind it is functional. Further details: scale not given: the % may be the effect or the level left. As to conditions: route subcutaneous.
Data set [6] has as its system Mus musculus. As to the kind of experiment: Inhibition of morphine-induced response in mouse at 1 mg/kg, sc by tail-flick antagonist assay. In kind it is functional. Further details: scale not given: the % may be the effect or the level left. As to conditions: route subcutaneous.

Active and inactive are the calls of the source. The rule behind the calls is not given here.

With `O=C(O)C(=O)O.c1ccc2c(c1)C1CC2CN(CC2CC2)C1`, in data set [1], the result was inactive. Further, the Activity result in data set [2] is “Toxic”; in data set [3] it was 58%.
In data set [1], `C=CCN1CC2CC(C1)c1ccccc12.O=C(O)C(=O)O` showed an ED50 of 15.6 mg/kg. The LD50 in data set [4] was determined as 47 mg/kg. The same compound returned an Activity in data set [5] of 56%.
As for `CC(C)=CCN1CC2CC(C1)c1ccccc12.O=C(O)C(=O)O`, the outcome in data set [1] was inactive. For the same compound, the Activity entry in data set [2] is “Toxic”.
For the compound `c1ccc2c(c1)CC1CC2CCN1` (stereo not drawn), the ED50 in data set [1] turned out to be 10.2 mg/kg.
Take `CCCN1CC2CC(C1)c1ccccc12.O=C(O)C(=O)O`: the outcome in data set [1] was inactive. Moreover, the Activity entry is on record as “Toxic” in data set [2] and 47% in data set [6].
For the compound `CN1CC2CC(C1)c1ccccc12.O=C(O)C(=O)O`, the result in data set [1] was inactive. In addition, the Activity entry in data set [2] is “Toxic”.
For the compound `c1ccc2c(c1)C1CCNCC2C1` (stereo not drawn), in data set [1], it took a dose of 4.9 mg/kg to reach the 50% effect level (ED50).
Regarding `O=C(O)C(=O)O.c1ccc(CCN2CC3CC(C2)c2ccccc23)cc1`, the outcome in data set [1] was inactive. Also, the Activity result in data set [2] is on record as “Non-toxic”.
The compound `COc1ccc2c3c1O[C@H]1[C@@H](O)C=C[C@H]4[C@@H](C2)N(C)CC[C@@]341` [CODEINE] had an ED50 in data set [1] of 5.8 mg/kg.
